CHT PAM: allosteric activators of human choline transporter CHT. Q9GZV3. CHT-expressing cells, membrane potential dye, choline EC20; hits give high values; LV-AA mutant CHT in HEK293 cells. B-score at 10 µM. 0.49% of 310,000 active. AID 488977;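 active = initial fluorescence not abnormally high and integrated response B-score, plate-corrected, over 3 SD above library mean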
Rad51 HR inh: Rad51 (human) homologous recombination inhibition. 0.085% of 200,000 active. inhibition, % at 10 µM. hRad51 DNA strand exchange, fluorescence dequenching. Q06609;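 active = inhibition above 40% at the single screening dose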;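 also: 0% = DMSO control wells and 100% = blanks with heterologous ssDNA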
Target sequence (Q06609 whole entry, looked up): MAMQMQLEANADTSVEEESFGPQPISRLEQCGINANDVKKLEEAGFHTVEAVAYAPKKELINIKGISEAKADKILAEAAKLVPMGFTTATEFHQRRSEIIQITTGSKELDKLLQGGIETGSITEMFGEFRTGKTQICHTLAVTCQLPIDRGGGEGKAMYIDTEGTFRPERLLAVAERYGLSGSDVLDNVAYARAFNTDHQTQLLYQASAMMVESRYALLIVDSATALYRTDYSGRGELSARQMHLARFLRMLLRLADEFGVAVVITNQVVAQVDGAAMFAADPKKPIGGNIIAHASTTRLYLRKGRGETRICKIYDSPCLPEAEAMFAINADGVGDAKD
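Test system: preformed human Rad51 ssDNA filaments; also added: Donor/quencher-labelled 47-bp dsDNA substrate; doses: 10 µM final, single point; times: 37 °C 15-min filament assembly, 30-min compound preincubation, 15-min exchange; detection: FRET fluorescence dequenching, excitation 485 nm, emission 520 nm; read-out basis: Fluorescence-based percent inhibition, control- and blank-normalised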
CHT inh: inhibitors of human choline transporter CHT. 0.86% of 310,000 active. B-score at 10 µM. CHT-expressing cells, membrane potential dye, choline response; hits give low values. Q9GZV3. AID 488975;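 active = B-score over 3 SD under the library average, and starting fluorescence ratio not unusually high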;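 also: choline stimulus applied at its EC90 after an EC20 pre-addition; B-score computed on integrated fluorescence ratio after choline addition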
KCC2 mod: modulates chloride dependent transport by human KCC2. Q9H2X9. KCC2 cells, thallium flux FluoZin-2 fluorescence. B-score of Tl+ flux slope (higher = more flux/activation; lower = inhibition) at 10 µM. 2.2% of 190,000 active. AID 1456;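 active = thallium flux slope and its plate-corrected score both differing from the plate sample mean at a set confidence after two filtering rounds, in either direction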;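 also: slope of fluorescence scaled to starting intensity during 10 to 20 s after thallium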
CHT inh conf: confirmation of human choline transporter CHT inhibitors; CHT activity remaining % of control (hits give low values), % at 10 µM; shares compounds with CHT inh; 70% of 2,400 active; CHT-expressing cells, choline membrane potential dye; LV-to-AA substituted CHT, HEK293 cells; AID 493221;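 active = choline transporter activity left, mean of duplicates at 10 µM, below buffer-only control mean minus 3 SD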;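 also: depolarization triggered by choline at its EC90 following an EC20 pre-addition; 0% = hemicholinium-3 full block and 100% = buffer-only control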
HEK293 CHT ctr: CHT inhibitor counter-screen hit in parental HEK293 cells; shares compounds with CHT inh; membrane potential dye, choline response; active = decrease or increase beyond buffer ±3SD; membrane potential ratio readout (active if shifted either direction beyond buffer ±3SD; no single direction) at 10 µM; 4% of 2,400 active;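 also: parental cells lack the transporter so any hit is non-specific; ratio is peak minus trough fluorescence over baseline after EC90 choline challenge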
* = called active by the depositor. Sampled rows, rich in hits. Any-hit rate of the full collection: about 2.6%.

Screening Cc1ccc(OCCSCc2nc3ccccc3[nH]2)cc1 returned CHT PAM inactive, Rad51 HR inh 12, CHT inh -5.5*, CHT inh conf inactive and HEK293 CHT ctr inactive.
Screening O=C(O)CC/C(=N\Nc1ccccc1[N+](=O)[O-])c1cccs1 returned CHT PAM inactive, CHT inh -5.7*, CHT inh conf 48%* and HEK293 CHT ctr 2.9*.
For CCOC(=O)C1CCN(C(=O)CSCc2nc(-c3ccc(OCC)cc3)oc2C)CC1 the results were CHT PAM inactive, Rad51 HR inh 0, CHT inh -7.6*, KCC2 mod -0.16, CHT inh conf 69%* and HEK293 CHT ctr inactive.
Cc1ccc(C)c(Nc2c([N+](=O)[O-])cc(C(=O)N3CC(=O)Nc4ccccc43)cc2[N+](=O)[O-])c1 was read as CHT PAM inactive, Rad51 HR inh -1, CHT inh -5.9*, KCC2 mod -0.6, CHT inh conf inactive and HEK293 CHT ctr inactive.
Screening Cc1ccc(C)c(NC(=S)NNC(=O)c2ccco2)c1 returned CHT PAM inactive, Rad51 HR inh 5, CHT inh inactive and KCC2 mod -0.077.
COC(=O)C(CC(=O)c1ccc(Br)cc1)n1cccn1 (stereo unspecified) was read as CHT PAM inactive and CHT inh inactive.
CC(O)Cc1cn([C@@H](CCCCNC(=O)OC(C)(C)C)C(=O)N2CCN(C(=O)OC(C)(C)C)CC2)nn1 (stereo partly specified) was read as CHT PAM inactive, Rad51 HR inh 5, CHT inh inactive and KCC2 mod 0.014.
CCN(CC)CCCn1c2c(c(SCC(=O)Nc3cccc4ccccc34)nc1=O)CCC2 was read as CHT PAM inactive and CHT inh inactive.
`O=C(c1ccco1)N1CCN(C(=O)c2cc3sccc3n2Cc2ccccc2)CC1` gave CHT PAM inactive, CHT inh -5.9*, KCC2 mod 1, CHT inh conf inactive and HEK293 CHT ctr inactive.
For CCN(CC)CCCNC(=O)c1cn(CC)c2ccc(S(=O)(=O)N3CCc4ccccc4C3)cc2c1=O the results were CHT PAM inactive, Rad51 HR inh 0, CHT inh -12*, KCC2 mod 0.042, CHT inh conf 15%* and HEK293 CHT ctr inactive.
Screening Cc1ccc(NC(=O)CNC(=O)c2cccc(Cl)c2)nc1 returned CHT PAM inactive, CHT inh -6.2*, CHT inh conf 26%* and HEK293 CHT ctr inactive.
Screening CCOC(=O)N1CCN(C(=O)C2CCCN(c3ncnc4c3nc3n4CCCCC3)C2)CC1 (stereo unspecified) returned CHT PAM inactive, CHT inh -9.3*, CHT inh conf 11%* and HEK293 CHT ctr inactive.
Screening Cc1ccc(C(=O)OC(C)C(=O)NC2CCCCC2C)cc1S(=O)(=O)N1CCCCC1 (stereo unspecified) returned CHT PAM inactive, CHT inh -7.9*, CHT inh conf inactive and HEK293 CHT ctr inactive.
Screening CCOC(=O)C1=C(COC(=O)c2ccc(OC(C)C)cc2)NC(=O)NC1C (stereo unspecified) returned CHT PAM inactive, CHT inh -9.7*, CHT inh conf 2.8%* and HEK293 CHT ctr inactive.
O=C(CSc1nn(-c2ccc(F)cc2)c(=S)s1)NCC1CCCO1 (stereo unspecified) was read as CHT PAM inactive, Rad51 HR inh -4, CHT inh -5.4*, KCC2 mod -0.46, CHT inh conf inactive and HEK293 CHT ctr inactive.
`Clc1ccc(-c2cn(-c3ccc(Cl)cc3)c3[n+]2CCCCC3)cc1` gave CHT PAM inactive, CHT inh inactive and KCC2 mod 0.13.
Screening O=C(Nc1ccc(Cl)cc1)Nc1ccc(N2CCC(C(F)(F)F)CC2)nc1 returned CHT PAM inactive, Rad51 HR inh -4, CHT inh -6.1*, KCC2 mod -2, CHT inh conf inactive and HEK293 CHT ctr inactive.
CCC(Oc1ccc2c(c1)C(=O)CC(C)(C)O2)C(=O)NCCN1CCCCCC1 (stereo unspecified) was read as CHT PAM inactive, CHT inh -6.4*, CHT inh conf 31%* and HEK293 CHT ctr inactive.
For CC(C)(C)c1ccc(N/N=C(\C#N)S(=O)(=O)C(C)(C)C)cc1 the results were CHT PAM inactive, Rad51 HR inh -3, CHT inh inactive and KCC2 mod -1.6.
For CC(C)(C)c1ccc(OCCC(=O)OCC(=O)Nc2cccnc2Cl)cc1 the results were CHT PAM inactive and CHT inh inactive.
Cc1ccc2[nH]c(C(=O)O)c(NC(=O)[C@@H]3C[C@@H]3c3ccccc3)c2c1 was read as CHT PAM inactive, CHT inh -5*, KCC2 mod 0.76, CHT inh conf inactive and HEK293 CHT ctr inactive.
`Cc1ccccc1-n1nnnc1SCC(N)=O` gave CHT PAM inactive, Rad51 HR inh 16, CHT inh inactive and KCC2 mod 0.61.
`CCOc1ccccc1N1C(=O)CN(Cc2ccc(OC)c(OC)c2)C1=S` gave CHT PAM inactive and CHT inh inactive.
`Nn1c(SCC(=O)N2CCOCC2)nnc1-c1ccccc1Cl` gave CHT PAM inactive, Rad51 HR inh 1, CHT inh inactive and KCC2 mod -0.22.
`CCc1nnc(NC(=O)CSc2nc3c(c(=O)n2C)SC(C)C3)s1` (stereo unspecified) gave CHT PAM inactive, Rad51 HR inh -2, CHT inh inactive and KCC2 mod -0.89.
For CCN1CCN(C(=O)c2ccc3nc(-c4ccccc4)c(-c4ccccc4)nc3c2)CC1 the results were CHT PAM inactive, CHT inh -7*, CHT inh conf 22%* and HEK293 CHT ctr inactive.
For CCN(Cc1ccccc1)S(=O)(=O)c1cc(C(=O)NC2CCCCCC2)ccc1OC the results were CHT PAM inactive, CHT inh -5.1*, KCC2 mod -0.54, CHT inh conf 50%* and HEK293 CHT ctr inactive.
Screening Cn1ccnc1C(=O)c1cccc(Br)c1 returned CHT PAM inactive and CHT inh inactive.
`Cc1ccc(-c2csc(NC(=O)c3cccc(C)c3)c2C(=O)O)cc1` gave CHT PAM inactive, CHT inh -7.7*, CHT inh conf 43%* and HEK293 CHT ctr inactive.
`CC1C/C(=N\NC(=O)c2cccnc2)CC(C)(C)C1` (stereo unspecified) gave CHT PAM inactive, Rad51 HR inh -7, CHT inh inactive and KCC2 mod 0.35.
`CC(O)CNC12CC3CC(CC(C3)C1)C2` (stereo unspecified) gave CHT PAM inactive, CHT inh inactive and KCC2 mod 0.83.

Screening results: PubChem BioAssay, several laboratories
